From PubChem BioAssay
iPSC survival up – hiPSC single-cell survival enhancement; ATPlite luminescence; 100% = ROCK inhibitor wells, 0% = DMSO; survival enhancement, % at 20 µM; 360,000 compounds, 0.044% hits; AID 602274; in the data active = survival enhancement above about 18%;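 also: cells exposed to compounds for 16 hours before the ATP read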
TRAIL sens C8 – sensitizes caspase-8 expressing cells to TRAIL; NB7+C8 cells + TRAIL, ATPlite viability luminescence; 360,000 compounds, 1% hits; inhibition (viability loss, TRAIL sensitization), % at 10 µM;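 active = compounds causing at least 50% loss of cell viability in the single-dose screen, relative to plate controls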
FLuc act counter – affects firefly luciferase, flagging false hits in luciferase stimulation screens; activation factor at 10 µM; 200,000 tested, under 10 active; ATPlite luciferase biochemical, luminescence, 10 min; 0 = ATP-free wells, 1 = DMSO control;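 active = luciferase activation factor, scaled between plate controls, of at least 2 with compound at 10 µM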
Target sequence (P08659 whole entry, looked up): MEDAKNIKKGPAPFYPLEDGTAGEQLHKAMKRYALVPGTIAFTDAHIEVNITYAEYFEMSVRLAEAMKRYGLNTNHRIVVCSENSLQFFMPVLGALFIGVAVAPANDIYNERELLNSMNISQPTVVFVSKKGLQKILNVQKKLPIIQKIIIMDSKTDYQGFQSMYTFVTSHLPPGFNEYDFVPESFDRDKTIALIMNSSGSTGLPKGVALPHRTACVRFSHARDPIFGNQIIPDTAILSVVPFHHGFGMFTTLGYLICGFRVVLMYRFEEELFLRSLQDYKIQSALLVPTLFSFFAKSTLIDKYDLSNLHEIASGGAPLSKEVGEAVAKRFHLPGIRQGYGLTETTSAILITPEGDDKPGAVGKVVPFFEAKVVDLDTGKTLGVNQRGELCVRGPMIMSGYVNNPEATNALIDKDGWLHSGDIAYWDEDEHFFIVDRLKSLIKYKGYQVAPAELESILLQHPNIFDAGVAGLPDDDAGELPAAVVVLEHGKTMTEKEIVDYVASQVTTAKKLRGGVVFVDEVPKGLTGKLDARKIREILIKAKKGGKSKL
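Material: luciferase plus luciferin reagent, cell-free. Medium: PBS buffer for ATP. Also added: ATP substrate, dispensed from a 10.24 µM working solution in PBS. Doses: test compounds dosed from 2 mM stocks in 100% DMSO. Incubation: 10 min post-reagent at room temperature. Technique: light output (luminescence). Read-out basis: luminescence gain marking luciferase activators.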
FLuc inhib CS – Photinus pyralis luciferase inhibition counter-screen; inhibition, % at 10 µM; P08659; 200,000 compounds, 1.5% hits; ATPLite firefly luciferase biochemical luminescence, 10 min;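 active = inhibition above about 50% when tested at 10 µM, limit read from the data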
MIN6 prolif-1 – induces beta-cell replication in MIN6 cells; AID 2380; MIN6 cells proliferation, ATPlite luminescence, 48 h; cells starved in 0.2% serum; 100% = growth in 10% serum; proliferation, % at 10 µM; 330,000 compounds, 0.29% hits;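 active = compounds whose signal lies at least 3.5 SD above the mean of all wells on their plate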;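 also: 0% = DMSO-treated cells in low-serum medium and 100% = 10% serum control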
PPC-1+TRAIL kill – kills PPC-1 cancer cells in the presence of TRAIL; PPC-1 cells + TRAIL, ATPLite viability luminescence; cell killing (% activity), % at 4 µM or 5 µM; 220,000 compounds, 0.41% hits; AID 1443;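 active = cell killing above 50% in the first pass at 4 µM, then a duplicate retest at 5 µM averaging 50% or more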;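 also: plate controls were cells with TRAIL plus DMSO for no effect and medium-only wells lacking cells for full effect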
MIN6 prolif-2 – MIN6 beta-cell replication induction, confirmed. shares compounds with MIN6 prolif-1. AID 463095. proliferation increase, % at 50 µM. MIN6 beta-cell proliferation, ATPlite luminescence, 48 h; cells kept in 0.2% serum; scaled between 0.2% and 10% serum. 920 tested, under 10 active;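 active = proliferation increase above 40% at any of the four tested concentrations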
Starred values were filed as active, the others as inactive; nt = no result given. Hits are enriched below; roughly 1.8% of the tested compounds scored in any of these assays.

SMILES	iPSC survival up	TRAIL sens C8	FLuc act counter	FLuc inhib CS	MIN6 prolif-1	PPC-1+TRAIL kill	MIN6 prolif-2
CC(=O)NC(Cc1ccccc1C)C(=O)NC1CCN(C(=O)c2ccc(C)cc2)CC1 (centres undefined)	3	-4	1	0	-4	nt	nt
O=c1[nH]c(Nc2ccccc2Cl)cc2ccccc12	2	-14	nt	nt	3	nt	nt
Cc1ccc(CNC(=O)C2CCCN(c3ncnc4c3nc3n4CCCCC3)C2)cc1 (centres undefined)	0	-6	nt	nt	14*	nt	-5
CC1CCCN(CCCNC(=O)c2nn(C)c3c2CS(=O)(=O)c2ccccc2-3)C1 (centres undefined)	0	5	nt	nt	7.0*	nt	0
CNc1nc(Nc2ccccc2)nc(OCC(F)(F)F)n1	0	5	1	-4	7.0*	15	1
O=C(Cc1cccc([N+](=O)[O-])c1)Nc1ccccc1	-1	3	nt	nt	nt	nt	nt
CCOC(=O)c1sc(NC(NC(=O)c2ccco2)(C(=O)OC)C(F)(F)F)nc1C (centres undefined)	-2	9	1	0	7.6*	11	-2
O=c1[nH]c(=O)n(Cc2ccc(Oc3ccccc3)cc2)cc1Br	0	-8	nt	nt	1	nt	nt
CCCC(=O)Nc1nn(CC)c2nc3ccc(C)cc3cc12	0	-7	nt	nt	9.5*	nt	1
COC(=O)C1CCN(C(=O)c2oc3c(Cl)cc(C)cc3c2C)CC1	0	-8	nt	nt	12*	nt	-6
Cc1cccc(C(=O)N/N=C/c2ccc3c(c2)OCO3)n1	5	15	0.9	8	-1	-4	nt
CCOC(=O)C1CCCN(C2CC(=O)N(c3ccccc3)C2=O)C1 (centres undefined)	2	-5	1.1	-9	0	-8	nt
Cc1ccc(OCc2nc3ccccc3n2C(C(=O)Nc2c(C)cccc2C)C2CC2)cc1 (centres undefined)	nt	0	nt	nt	nt	nt	nt
CC(=O)Nc1ccc(CN2CCCCCC2)cc1	0	-3	nt	nt	5.5*	nt	2
COc1cc(/C=N/NC(=O)/C(=C\c2ccc([N+](=O)[O-])cc2)NC(=O)c2ccccc2)cc(OC)c1O	2	-6	1	-2	-2	-11	nt
COc1ccc(-c2cn(Cc3ccc4c(c3)C(=O)c3ccccc3C4=O)nn2)cc1	-2	-14	nt	nt	-1	nt	nt
COc1ccc(CNC(=O)[C@H](Cc2ccccc2)NC(=O)CC[C@H]2O[C@@H](n3ccc(=O)[nH]c3=O)[C@H](O)[C@@H]2O)cc1	4	-6	nt	nt	nt	nt	nt
COc1ccc(NC(=O)CN(C)C(=O)CN2C(=O)NC3(CCCC3)C2=O)cc1	0	-27	nt	nt	16*	nt	-2
O=C(c1cccc(Cl)c1)N1CCN(c2ccc(N3CCOCC3)nn2)CC1	-1	5	nt	nt	14*	nt	-1
O=C(c1ccc(N2CCOCC2)c([N+](=O)[O-])c1)N1CCN(Cc2ccccc2)CC1	0	-7	nt	nt	5.8*	nt	-2
COc1ccc(-c2nnc(-c3ccc(Br)o3)o2)cc1OC	-2	17	0.9	10	7.2*	16	2
CSc1sc(C(=O)N2CCCCC2)c(-c2cccs2)c1C#N	2	-28	nt	nt	6.9*	-4	-4
C[C@H](NC(=O)c1ccco1)C(=O)NNC(=O)c1ccc(F)cc1	-3	-8	nt	nt	-5	nt	nt
O=C(Cc1ccc([N+](=O)[O-])cc1)N/N=C/c1cccnc1	1	19	nt	nt	-1	nt	nt
O=C(N/N=C/c1cc2c(cc1Cl)OCO2)c1cccc(Br)c1	1	0	nt	nt	11*	nt	-2
SMILES	iPSC survival up	TRAIL sens C8	FLuc act counter	FLuc inhib CS	MIN6 prolif-1	PPC-1+TRAIL kill	MIN6 prolif-2
COC1=CC(=O)OC12CCCCC2	0	-3	1.1	-6	8.2*	8	1
O=C(Nc1nc(-c2ccncc2)cs1)c1ccco1	-1	-3	1	4	-1	-10	nt
COc1ccccc1C1CC(=O)Oc2c(C(C)C)ccc(C)c21 (centres undefined)	3	-1	nt	nt	nt	nt	nt
O=C(O)Cn1ncc2ccccc2c1=O	1	-4	1	-3	-3	18	nt
C=CCn1c(=NC(=O)c2ccc(S(=O)(=O)N3CCc4ccccc4C3)cc2)sc2cc(S(N)(=O)=O)ccc21	0	8	1.1	-9	0	9	nt
Cc1cc(C)n(CC(=O)NNC(=O)c2ccc(NC(=O)CC#N)cc2)n1	0	-6	nt	nt	-2	nt	nt
Cc1ccc(C)c(N(C(=O)c2ccco2)C(C(=O)NC2CCCC2)c2ccco2)c1 (centres undefined)	0	2	nt	nt	5.7*	nt	-6
COc1cc2nc(SCc3ccc(Cl)cc3Cl)n(Cc3cccs3)c(=N)c2cc1OC	-1	9	1	-4	-6	12	nt
